Activity calls are given as the source filed them. The rule behind the calls is not given here.
Columns and labels:
[1] = Drug uptake in lung of iv dosed Swiss mouse infected with mouse HSDM1C1 cells administered with radiolabeled Gallium-68 measured after 60 mins; assay type: ADME, organism-based; details: in vivo, 1 h
Summary of the method: (§1)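 Fibrosarcoma grown from ~10⁶ HSDM1C1 cells injected subcutaneously on the dorsum, used at ~1 cm tumour diameter; 20–25 g Swiss mice. ⁶⁸Ga-labelled, Sep-Pak-purified preparation (~100 μCi, 3.7 MBq, 150 μL, saline) given i.v. via tail vein. Killed by CO₂ at 30 or 60 min, n = 3; blood by cardiac puncture, organs excised, washed, weighed and counted by NaI(Tl); % IA per g.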

A549 [2] = assay: Cytotoxicity against human A549 cells assessed as cell growth inhibition incubated for 24 hrs under light exposure by MTT assay; assay type: functional, cell-based; details: A549, 24 h
Summary of the method: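 Photocytotoxicity IC₅₀ determination in A549 cells: 6 h compound exposure at 0.1, 0.5, 1, 2.5, 5.0, 10.0, 20.0 μM, then LED light dose of 0.02 kJ cm⁻² and 18 h post-irradiation incubation before MTT read-out. % cell death plotted against log concentration (nM) to derive IC₅₀.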

[3] = Octanol-water partition coefficient, logP of the compound; assay type: physicochemical
Summary of the method: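 ⁶⁸Ga-labelled preparation (100 μL) added to octanol (1.0 mL) and water (900 μL), mixed, centrifuged 2500 rpm for 5 min. Aliquots of each layer counted by NaI(Tl); log P taken as log of organic/aqueous count ratio.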

[4] = Drug uptake in kidney of iv dosed Swiss mouse infected with mouse HSDM1C1 cells administered with radiolabeled Gallium-68 measured after 60 mins; assay type: ADME, organism-based; details: in vivo, 1 h; summary of the method: as §1
[5] = Drug uptake in liver of iv dosed Swiss mouse infected with mouse HSDM1C1 cells administered with radiolabeled Gallium-68 measured after 60 mins; assay type: ADME, organism-based; details: in vivo, 1 h; summary of the method: as §1
[6] = Drug uptake in tumor of iv dosed Swiss mouse infected with mouse HSDM1C1 cells administered with radiolabeled Gallium-68 measured after 30 mins; assay type: ADME, organism-based, Neoplasm; details: in vivo, 0.5 h; summary of the method: as §1
[7] = Drug uptake in tumor of iv dosed Swiss mouse infected with mouse HSDM1C1 cells administered with radiolabeled Gallium-68 measured after 60 mins; assay type: ADME, organism-based, Neoplasm; details: in vivo, 1 h; summary of the method: as §1
[8] = Drug uptake in kidney of iv dosed Swiss mouse infected with mouse HSDM1C1 cells administered with radiolabeled Gallium-68 measured after 30 mins; assay type: ADME, organism-based; details: in vivo, 0.5 h; summary of the method: as §1
A549 [9] = assay: Cytotoxicity against human A549 cells assessed as cell growth inhibition at 1 uM incubated for 24 hrs under light exposure by MTT assay; assay type: functional, cell-based
Summary of the method: (§2)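 A549 plated as for MTT, incubated with compound (0.5 or 1 μM) for 6 h, then irradiated by LED at 42 W m⁻² for 90 min (0.02 kJ cm⁻²). Cells then held 18 h at room temperature and assayed by MTT. Controls were light without compound and compound without light.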

A549 [10] = assay: Cytotoxicity against human A549 cells assessed as cell growth inhibition at 0.5 to 10 uM incubated for 24 hrs under dark condition by MTT assay; assay type: functional, cell-based; details: dose 0.5-10 µM, DDE = dose-dependent effect
Summary of the method: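 A549 in DMEM/10% FBS, 7 × 10³ cells/well seeded, overnight at 37 °C, 5% CO₂; treated at 0.5, 1, 2.5, 5, 10 μM without light, buffer control, n = 6. After 24 h, MTT added to a final 0.5 mg mL⁻¹ for 4 h; formazan dissolved in DMSO, A570 read with 660 nm reference; % dead cells calculated against vehicle control.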

A549 [11] = assay: Cytotoxicity against human A549 cells assessed as cell growth inhibition at 0.5 uM incubated for 24 hrs under light exposure by MTT assay; assay type: functional, cell-based; summary of the method: as §2
[12] = Drug uptake in lung of iv dosed Swiss mouse infected with mouse HSDM1C1 cells administered with radiolabeled Gallium-68 measured after 30 mins; assay type: ADME, organism-based; details: in vivo, 0.5 h; summary of the method: as §1
[13] = Drug uptake in spleen of iv dosed Swiss mouse infected with mouse HSDM1C1 cells administered with radiolabeled Gallium-68 measured after 60 mins; assay type: ADME, organism-based; details: in vivo, 1 h; summary of the method: as §1
[14] = Drug uptake in liver of iv dosed Swiss mouse infected with mouse HSDM1C1 cells administered with radiolabeled Gallium-68 measured after 30 mins; assay type: ADME, organism-based; details: in vivo, 0.5 h; summary of the method: as §1
[15] = Drug uptake in blood of iv dosed Swiss mouse infected with mouse HSDM1C1 cells administered with radiolabeled Gallium-68 measured after 60 mins; assay type: ADME, organism-based; details: in vivo, 1 h; summary of the method: as §1
[16] = Drug uptake in blood of iv dosed Swiss mouse infected with mouse HSDM1C1 cells administered with radiolabeled Gallium-68 measured after 30 mins; assay type: ADME, organism-based; details: in vivo, 0.5 h; summary of the method: as §1
[17] = Drug uptake in spleen of iv dosed Swiss mouse infected with mouse HSDM1C1 cells administered with radiolabeled Gallium-68 measured after 30 mins; assay type: ADME, organism-based; details: in vivo, 0.5 h; summary of the method: as §1

Ct [1]: 5.33%
logP [3]: -1.54
Ct [4]: 3.35%
Ct [5]: 15.11%
Ct [6]: 2.53%
Ct [7]: 2.45%
Ct [8]: 4.78%
Ct [12]: 8.87%
Ct [13]: 3.23%
Ct [14]: 23.46%
Ct [15]: 6.87%
Ct [16]: 9.97%
Ct [17]: 5.52%
Compound: O=C(O)COc1ccc(-c2c3nc(c(-c4ccc(OCC(=O)O)cc4)c4ccc([nH]4)c(-c4ccc(OCC(=O)O)cc4)c4nc(c(-c5ccc(O)cc5)c5ccc2[nH]5)C=C4)C=C3)cc1
IC50 (A549 [2]): 5.65 µM
Activity (A549 [9]): Active
Activity (A549 [10]): Dde
Activity (A549 [11]): Active

From ChEMBL document CHEMBL5104213, “Evaluation of the effect of a cell penetrating peptide (TAT) towards tailoring the targeting efficacy and tumor uptake of porphyrin” (RSC Med Chem, 2022)
